Here are results for three compounds from ChEMBL document CHEMBL4004822, “Thienopyrimidinone Based Sirtuin-2 (SIRT2)-Selective Inhibitors Bind in the Ligand Induced Selectivity Pocket” (J Med Chem, 2017).

The species named for assay [1] is Homo sapiens. The experiment in a line: Selectivity ratio of IC50 for recombinant human N-terminal His-tagged SIRT1 (1 to 747 end residues) expressed in Escherichia coli to IC50 for recombinant human C-terminal His-tagged SIRT2 (50 to 389 end residues) expressed in Escherichia coli.
For assay [2], the target named is T1, NAD-dependent protein deacetylase sirtuin-3, mitochondrial (Homo sapiens, UniProt Q9NTG7).
T1 sequence (Q9NTG7 whole entry): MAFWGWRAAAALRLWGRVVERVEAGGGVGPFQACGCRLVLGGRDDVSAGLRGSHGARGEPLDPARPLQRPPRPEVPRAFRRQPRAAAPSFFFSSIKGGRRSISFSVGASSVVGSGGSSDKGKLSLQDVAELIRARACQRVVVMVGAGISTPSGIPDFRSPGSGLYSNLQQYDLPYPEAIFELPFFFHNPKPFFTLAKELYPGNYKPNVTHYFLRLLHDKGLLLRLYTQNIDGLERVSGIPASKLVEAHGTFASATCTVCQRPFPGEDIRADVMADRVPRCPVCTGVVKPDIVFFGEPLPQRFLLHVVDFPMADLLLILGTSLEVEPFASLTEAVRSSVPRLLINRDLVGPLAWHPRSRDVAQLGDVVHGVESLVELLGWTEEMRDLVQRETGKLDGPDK
Briefly: Inhibition of recombinant human N-terminal GST-tagged SIRT3 (101 to 399 residues) expressed in Escherichia coli using p53 derived (379 to 382 residues) fluorogenic peptide substrate RHKK(Ac)-AMC) preincubated for 10 mins followed by substrate addition in presence of NAD+ by fluorescence assay.

Assay [3] has as its target T2, NAD-dependent protein deacetylase sirtuin-2 (Homo sapiens) (UniProt Q8IXJ6).
T2 sequence (whole entry): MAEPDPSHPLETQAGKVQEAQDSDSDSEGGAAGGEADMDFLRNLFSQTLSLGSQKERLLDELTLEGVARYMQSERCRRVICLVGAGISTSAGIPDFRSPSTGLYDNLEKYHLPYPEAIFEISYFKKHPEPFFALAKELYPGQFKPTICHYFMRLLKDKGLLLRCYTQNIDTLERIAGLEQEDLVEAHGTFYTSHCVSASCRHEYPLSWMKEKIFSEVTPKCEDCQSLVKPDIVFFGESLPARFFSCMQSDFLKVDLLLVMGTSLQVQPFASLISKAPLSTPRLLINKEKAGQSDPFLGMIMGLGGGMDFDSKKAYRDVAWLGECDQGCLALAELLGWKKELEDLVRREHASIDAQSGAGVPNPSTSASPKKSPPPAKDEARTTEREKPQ
The experiment in a line: Inhibition of SIRT2 in human MCF7 cells assessed as increase in alpha-tubulin K40 acetylation level at 20 uM after 24 hrs in presence of TSA by Western blot analysis. The format is cell-based. The gist of the method: (§1)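 MCF-7 cells (ATCC, authenticated) kept in DMEM with 10% FCS, penicillin/streptomycin and 2 mM glutamine at 37 °C under 10% CO2. Treated 24 h with compound at 0, 1, 10, 20, 30 or 50 μM plus 50 nM TSA to block non-sirtuin HDACs. NP40 lysates (20 μg protein, BCA-quantified) run on SDS-PAGE and Western blotted for acetyl-K40 α-tubulin, total α-tubulin and β-actin; ECL detection.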
For orientation: A western blot detects proteins with antibodies after separation by electrophoresis.

Assay [4] deals with NAD-dependent protein deacylase sirtuin-5, mitochondrial (Homo sapiens, UniProt Q9NXA8). The experiment in a line: Inhibition of recombinant human N-terminal His-tagged SIRT5 (37 to 310 end residues) expressed in Escherichia coli using Ac-K(Succ)-AMC as substrate in presence of NAD+ by fluorescence assay.
Assay [5] concerns the target T2, NAD-dependent protein deacetylase sirtuin-2 (Homo sapiens). Briefly: Inhibition of SIRT2 in human MCF7 cells assessed as increase in alpha-tubulin K40 acetylation level at 50 uM after 24 hrs in presence of TSA by Western blot analysis. The class given is cell-based. The gist of the method:
as §1

For assay [6], the target named is T3, NAD-dependent protein deacetylase sirtuin-1 (Homo sapiens, UniProt Q96EB6).
T3 sequence (Q96EB6 whole entry): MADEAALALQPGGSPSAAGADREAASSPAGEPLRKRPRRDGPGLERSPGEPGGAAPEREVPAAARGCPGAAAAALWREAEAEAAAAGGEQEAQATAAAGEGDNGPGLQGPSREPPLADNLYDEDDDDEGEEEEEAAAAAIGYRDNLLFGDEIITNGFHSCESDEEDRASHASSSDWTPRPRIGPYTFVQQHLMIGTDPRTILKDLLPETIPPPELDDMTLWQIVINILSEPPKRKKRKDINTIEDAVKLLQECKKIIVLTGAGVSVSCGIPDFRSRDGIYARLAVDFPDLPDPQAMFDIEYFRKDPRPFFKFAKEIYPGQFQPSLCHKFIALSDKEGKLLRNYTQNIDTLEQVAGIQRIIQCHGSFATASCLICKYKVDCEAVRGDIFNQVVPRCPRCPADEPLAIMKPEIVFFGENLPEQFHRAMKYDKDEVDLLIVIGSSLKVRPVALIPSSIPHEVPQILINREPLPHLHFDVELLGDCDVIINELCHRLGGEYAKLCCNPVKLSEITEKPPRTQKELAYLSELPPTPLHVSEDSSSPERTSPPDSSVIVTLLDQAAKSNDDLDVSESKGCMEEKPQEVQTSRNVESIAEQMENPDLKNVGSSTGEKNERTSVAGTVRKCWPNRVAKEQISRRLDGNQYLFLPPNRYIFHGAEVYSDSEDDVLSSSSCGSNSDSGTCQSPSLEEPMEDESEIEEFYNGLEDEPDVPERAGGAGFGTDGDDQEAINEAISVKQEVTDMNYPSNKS
Briefly: Inhibition of recombinant human N-terminal His-tagged SIRT1 (1 to 747 end residues) expressed in Escherichia coli using p53 derived (379 to 382 residues) fluorogenic peptide substrate RHKK(Ac)-AMC preincubated for 10 mins followed by substrate addition in presence of NAD+ by fluorescence assay. The gist of the method: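 Two-step fluorogenic assay with p53 379–382 RHKK(Ac)-AMC. Compound (from 10 mM DMSO stock) preincubated ~10 min with human SIRT before substrate addition. Developer then releases fluorophore, read at ex 360/em 460 nm.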

For assay [7], the target named is T4, NAD-dependent protein deacetylase sirtuin-2 (Homo sapiens, UniProt Q8IXJ6).
T4 sequence (Q8IXJ6 whole entry): T2 sequence (whole entry)
The experiment in a line: Inhibition of recombinant human C-terminal His-tagged SIRT2 (50 to 389 end residues) expressed in Escherichia coli in presence of NAD+ by enzyme coupled SIRT-Glo assay.

In assay [8] the target is T4, NAD-dependent protein deacetylase sirtuin-2. Briefly: Inhibition of recombinant human C-terminal His-tagged SIRT2 (50 to 389 end residues) expressed in Escherichia coli using tubulin-K40 peptide in presence of NAD+.
The species entered for assay [9] is Homo sapiens. Briefly: Selectivity ratio of IC50 for recombinant human N-terminal GST-tagged SIRT3 (101 to 399 residues) expressed in Escherichia coli to IC50 for recombinant human C-terminal His-tagged SIRT2 (50 to 389 end residues) expressed in Escherichia coli.
Assay [10] deals with NAD-dependent protein deacylase sirtuin-6 (Homo sapiens, UniProt Q8N6T7). Briefly: Inhibition of human SIRT6 (13 to 308 residues) using Ac-EALPKK(Myristoyl)TGG-NH2 as substrate after 10 mins in presence of NAD+ by fluorescence assay.
Assay [11] deals with T3, NAD-dependent protein deacetylase sirtuin-1. The experiment in a line: Inhibition of human SIRT1 (133 to 747 residues) using (Z-Lys(Acetyl)-AMC) as substrate after 4 hrs in presence of NAD+ by fluorescence assay.
Assay [12] deals with T2, NAD-dependent protein deacetylase sirtuin-2 (Homo sapiens). Briefly: Inhibition of SIRT2 in human MCF7 cells assessed as increase in alpha-tubulin K40 acetylation level at 10 to 50 uM after 24 hrs in presence of TSA by Western blot analysis. The format is cell-based. In a few lines:
as §1

Assay [13] addresses T3, NAD-dependent protein deacetylase sirtuin-1. Briefly: Inhibition of human SIRT1. In a few lines: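 Compounds were pre-incubated with human SIRT about 10 min before substrate addition, then developer added. Read ex 360/em 460 nm; activity relative to DMSO; sigmoidal 10-dose IC50, n = 2; suramin positive control.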

For orientation: IC50 means the concentration that inhibits the measured activity by half. One may read the Ki as a dissociation constant, usually derived from enzyme kinetics or from competition with a known ligand.

Activity calls are given as the source filed them. No cut-off for these calls is given here.

Sequence of NAD-dependent protein deacylase sirtuin-5, mitochondrial (Q9NXA8 whole entry): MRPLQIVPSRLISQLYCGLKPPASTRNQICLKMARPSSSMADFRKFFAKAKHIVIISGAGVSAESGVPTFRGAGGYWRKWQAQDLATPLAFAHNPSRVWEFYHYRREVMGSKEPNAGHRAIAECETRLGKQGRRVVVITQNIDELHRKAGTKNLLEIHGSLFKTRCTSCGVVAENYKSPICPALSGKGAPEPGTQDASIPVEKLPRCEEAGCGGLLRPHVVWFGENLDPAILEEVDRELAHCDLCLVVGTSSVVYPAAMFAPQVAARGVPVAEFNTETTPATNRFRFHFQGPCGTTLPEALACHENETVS
Sequence of NAD-dependent protein deacylase sirtuin-6 (Q8N6T7 whole entry, the tested form may be a part): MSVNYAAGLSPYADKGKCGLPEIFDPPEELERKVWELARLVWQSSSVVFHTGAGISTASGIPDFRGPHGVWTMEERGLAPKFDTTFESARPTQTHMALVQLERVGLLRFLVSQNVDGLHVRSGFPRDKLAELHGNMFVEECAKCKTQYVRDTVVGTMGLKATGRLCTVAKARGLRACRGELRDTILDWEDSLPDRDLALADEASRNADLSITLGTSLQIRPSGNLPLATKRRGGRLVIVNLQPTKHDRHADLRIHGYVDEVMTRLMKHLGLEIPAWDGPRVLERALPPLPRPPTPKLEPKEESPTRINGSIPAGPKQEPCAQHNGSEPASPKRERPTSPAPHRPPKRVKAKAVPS

Consider `COc1ccc2ccccc2c1Cn1cnc2sc3c(c2c1=O)CCC(NCc1cccnc1)C3` (stereo not drawn), for which the Ratio IC50 in assay [1] and in assay [9] was above 100 in each case. Further, the IC50 is above 100 µM in assay [2], above 100 µM in [4], above 100 µM in assay [6] and 0.17 µM in [7]. For the same compound, in [3], the inhibition entry was “Active”. The inhibition entry in [5] is “inactive”. The Ki in assay [8] came out at 0.62 µM.

Consider `Cc1cc(C)nc(SCC(=O)Nc2ncc(Cc3cccc4ccccc34)s2)n1`, for which the IC50 in assay [10] was above 200 µM; in [11], above 100 µM.

Turning to `N#C/C(=C\c1ccc(-c2cc(Cl)ccc2Cl)o1)C(=O)Nc1cccc2ncccc12`, in [12], the inhibition entry was “Active”. In assay [13], this compound registered an IC50 above 50 µM.
